In PMC2704382 (Cell, 2009):
Like-named read-outs stand apart in the source and are kept apart here.

Assays:
[1] = system: LEF/TCF; assay: TCF reporter activity in DISC1 knockdown cells; assay type: cell-based
[2] = system: DISC1 knockdown AHP cells; assay: BrdU incorporation in DISC1 knockdown AHP cells; assay type: cell-based
Procedure, shortened: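 Lentivirus-transduced AHPs (GFP marker) seeded on polyornithine/fibronectin-coated coverslips and pulsed with BrdU (10 µM) in medium for 2 hours. Fixed in 4% paraformaldehyde and immunostained for BrdU. Five random fields and over 500 cells counted per experiment. Read-out is the percentage of GFP-positive cells also BrdU-positive.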

[3] = system: neural progenitor proliferation in mouse embryonic brains; assay: BrdU labeling in shRNA electroporated embryonic brains; assay type: in vivo
[4] = system: adult hippocampal progenitor proliferation in dentate gyrus; assay type: in vivo, mouse; conditions: 2 mg/kg every other day for 2 weeks, n=5
[5] = system: GSK3β; assay: In vitro GSK3β kinase assay; assay type: biochemical; conditions: for Inhibition of GSK3β: in vitro kinase assay
[6] = system: GSK3β; assay: GSK3β surface plasmon resonance; assay type: binding; conditions: SPR, peptide 25 µM

Q: For Cc1c[nH]c(-c2cnc(NCCNc3ccc(C#N)cn3)nc2-c2ccc(Cl)cc2Cl)n1 [CHIR-99021], which TCF activity [1] is on record?
A: The TCF activity was “rescued TCF activity in DISC1 knockdown cells to control levels”.

Q: With Cn1cc(C2=C(c3ccc(Cl)cc3Cl)C(=O)NC2=O)c2ccccc21 [SB-216763] as the molecule, how does the “Cell proliferation evaluated by BrdU incorporation” value [2] read?
A: The value was “restored cell proliferation”.

Q: And the BrdU labeling index ([3]; DISC1 shRNA electroporated embryonic brains)?
A: Its BrdU labeling index is “rescued the BrdU labeling index”.

Q: And the BrdU labeled cells ([3]; control shRNA electroporated mouse embryonic brains)?
A: Its BrdU labeled cells is “increased BrdU labeled cells”.

Q: And the TCF activity [1]?
A: The TCF activity was “rescued TCF activity in DISC1 knockdown cells to control levels”.

Q: And the “Number of BrdU positive cells” value ([4]; DISC1 shRNA-1 injected mice)?
A: The value was “rescued the reduction in BrdU positive cells”.

Q: What about the “Number of BrdU positive cells” value ([4]; mice infected with control virus) of the same molecule?
A: The value was “significantly increased”.

Q: What does the source list for “DISCtide2: 15-mer peptide that encompasses mDISC1 amino acids 211 to 225 (SFSFIQLSLGAAGER)”?
A: Inhibition of GSK3β kinase activity ([5]; data not shown, concentration not given): failed to inhibit; Percent theoretical maximal response [6]: 238%

Q: “DISCtide-1: synthesized peptide from mDISC1 spanning amino acids 195 to 238 (PADIASLPGFQDTFTSSFSFIQLSLGAAGERGEAEGCLPSREAE)” was tested. Which “Potency of GSK3β inhibition compared with L803-mts” value ([5]; dose-response curve, n=3) did it give?
A: The value was “more potently than L803-mts”.

Q: And the “Dose dependence of inhibition of recombinant GSK3β catalytic activity” value ([5]; in vitro)?
A: Its value is “dose dependent”.

Q: What about the “Inhibition of GSK3β” value ([5]; 10 µM peptide) of the same molecule?
A: The value was “inhibited”.

Q: What about the “Percent theoretical maximal response” value [6] of the same molecule?
A: The value was 197%.

Q: How did the “Inhibition of GSK3β” value ([5]; 80 µM peptide) turn out when “Peptide-neg: synthesized peptide from mDISC1 spanning amino acids 40–77 (GYMRSTAGSGIGFLSPAVGMPHPSSAGLTGQQSQHSQS)” was run?
A: The value was “did not inhibit”.

Q: What about the “Percent theoretical maximal response” value [6] of the same molecule?
A: The value was 62%.
